Consider 6 molecules from ChEMBL document CHEMBL3421626, “Prenylated benzophenones from Triadenum japonicum” (2015).

Each structure is given as a SMILES string. ≈ marks a conversion by molar mass, not a printed value. Numbered stars: 1 amine (or outer) side, 2 acyl side, 3 side chain; on linkers, the order of the positions; unused ones are H or OH. Bridge positions count the residues as written; N and C are the ends. Square brackets hold non-standard residues; d marks the D form. Peptide text beside a SMILES is read from it. * marks the point of attachment. hTyr(3S-OH,4S-OH,3'-OSO3H) = N[C@H](C(=O)O)[C@H](O)[C@@H](O)c1ccc(O)c(OS(=O)(=O)O)c1; Orn(4R-OH,5R-OH) = O=C([C@H](C[C@@H](O)[C@@H](O)N[*:3])N[*:1])[*:2]; Pro(3S-OH,4S-Me) = C[C@H]1CN[C@H](C(=O)O)[C@H]1O; X1 = CCCCCOc1ccc(-c2cc(-c3ccc(C(=O)*)cc3)no2)cc1; Gln(3R-OH) = NC(=O)C[C@@H](O)[C@H](N)C(=O)O; Hyp = O=C(O)[C@@H]1C[C@@H](O)CN1

Holding throughout (format): functional
Test [1] has as its system Trichophyton mentagrophytes. The test is described as follows: Antimicrobial activity against Trichophyton mentagrophytes IFM62679 assessed as reduction in […] growth incubated for 48 hrs by microbroth dilution method. The note with it: IFM62679, 48 h. In outline:
(§1)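 Panel assay run per a previously reported protocol. Amphotericin B, micafungin, hygromycin B and kanamycin served as control agents across the organism panel.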

The subject of a further test is Escherichia coli. In words: Antimicrobial activity against Escherichia coli assessed as reduction in bacterial growth incubated for 48 hrs by microbroth dilution method. In outline: as §1
The test system of the next test is Candida albicans. The test is described as follows: Antimicrobial activity against Candida albicans IFM62680 assessed as reduction in […] growth incubated for 48 hrs by microbroth dilution method. The note with it: IFM62680, 48 h.
The next test deals with Micrococcus luteus. In words: Antimicrobial activity against Micrococcus luteus assessed as reduction in bacterial growth incubated for 48 hrs by microbroth dilution method. Put shortly:
as §1

The test system of the next test is Aspergillus niger. The test is described as follows: Antimicrobial activity against Aspergillus niger IFM62678 assessed as reduction in […] growth incubated for 48 hrs by microbroth dilution method. The note with it: IFM62678, 48 h. Put shortly:
as §1

The subject of the next test is Bacillus subtilis. In words: Antimicrobial activity against Bacillus subtilis assessed as reduction in bacterial growth incubated for 48 hrs by microbroth dilution method. Put shortly:
as §1

Another test concerns Staphylococcus aureus. The test is described as follows: Antimicrobial activity against Staphylococcus aureus assessed as reduction in bacterial growth incubated for 48 hrs by microbroth dilution method. Put shortly:
as §1

In the case of `CN[C@H]1C[C@@H](N)[C@H](O)[C@@H](O[C@@H]2O[C@H](CO)[C@H](O)[C@H]3O[C@@]4(O[C@H]23)O[C@H]([C@H](N)CO)[C@H](O)[C@H](O)[C@H]4O)[C@@H]1O`, the IC50 in test [1] was 1 µg/mL (≈ 1.9 µM); in the test with Candida albicans, 3.9 µg/mL (≈ 7.39 µM); in the test with Aspergillus niger, 1 µg/mL (≈ 1.9 µM). Besides, the minimal inhibitory concentration (MIC) in the test with Escherichia coli was determined as 2 µg/mL (≈ 3.79 µM); with Micrococcus luteus it was 1 µg/mL (≈ 1.9 µM); in the test on Bacillus subtilis, 2 µg/mL (≈ 3.79 µM); in the test with Staphylococcus aureus, 0.5 µg/mL (≈ 0.948 µM).
On to `CC(C)=CC[C@@H]1C[C@@]2(CC=C(C)C)C(=O)C3(CC=C(C)C)C[C@]1(C)[C@]2(O)/C(=C(/O)c1ccccc1)C3=O`, for which the results for the half-maximal inhibitory concentration (IC50) (in test [1]; in the test with Candida albicans; in the test on Aspergillus niger) were 8 µg/mL (≈ 15.9 µM), 32 µg/mL (≈ 63.7 µM) and 16 µg/mL (≈ 31.8 µM), respectively. Besides, the MIC in the test with Escherichia coli turned out to be 8 µg/mL (≈ 15.9 µM); in the test with Micrococcus luteus, 32 µg/mL (≈ 63.7 µM); with Bacillus subtilis, 16 µg/mL (≈ 31.8 µM); in the test with Staphylococcus aureus it was 16 µg/mL (≈ 31.8 µM).
Take `CC(C)=CC[C@]12C[C@H]3C[C@@H](C(C)(C)OO)OO[C@]3(C)C[C@](CC=C(C)C)(C1=O)C(O)=C(C(=O)c1ccccc1)C2=O`: the IC50 with Candida albicans is 8 µg/mL (≈ 14.1 µM).
Turning to `C[C@@H]1[C@H](O)[C@@H](C)/C=C/C=C/C=C/C=C/C=C/C=C/C=C/[C@H](O[C@@H]2O[C@H](C)[C@@H](O)[C@H](N)[C@@H]2O)C[C@@H]2O[C@](O)(C[C@@H](O)C[C@@H](O)[C@H](O)CC[C@@H](O)C[C@@H](O)CC(=O)O[C@H]1C)C[C@H](O)[C@H]2C(=O)O` [AMPHOTERICIN B], the IC50 in test [1] was found to be 3.9 µg/mL (≈ 4.22 µM); in the test on Candida albicans, 1 µg/mL (≈ 1.08 µM); in the test on Aspergillus niger it was 1.8 µg/mL (≈ 1.95 µM). Further, the MIC in the test with Escherichia coli, in the test on Micrococcus luteus, in the test on Bacillus subtilis and in the test on Staphylococcus aureus was over 31.2 µg/mL throughout.
Take `NC[C@H]1O[C@H](O[C@H]2[C@H](O)[C@@H](O[C@H]3O[C@H](CO)[C@@H](O)[C@H](N)[C@H]3O)[C@H](N)C[C@@H]2N)[C@H](O)[C@@H](O)[C@@H]1O` [KANAMYCIN]: the IC50 in test [1] is 7.8 µg/mL (≈ 16.1 µM); in the test with Candida albicans, over 62.5 µg/mL; with Aspergillus niger, 31.3 µg/mL (≈ 64.6 µM). Further, the MIC is under 0.1 µg/mL in the test with Escherichia coli, 1 µg/mL (≈ 2.06 µM) in the test with Micrococcus luteus, under 0.1 µg/mL with Bacillus subtilis and under 0.1 µg/mL in the test on Staphylococcus aureus.
`CCCCCOc1ccc(-c2cc(-c3ccc(C(=O)N[C@H]4C[C@@H](O)[C@@H](O)NC(=O)[C@@H]5[C@@H](O)[C@@H](C)CN5C(=O)[C@H]([C@H](O)CC(N)=O)NC(=O)[C@H]([C@H](O)[C@@H](O)c5ccc(O)c(OS(=O)(=O)O)c5)NC(=O)[C@@H]5C[C@@H](O)CN5C(=O)[C@H]([C@@H](C)O)NC4=O)cc3)no2)cc1` [MICAFUNGIN] (X1-[Orn(4R-OH,5R-OH)]T[Hyp][hTyr(3S-OH,4S-OH,3'-OSO3H)][Gln(3R-OH)][Pro(3S-OH,4S-Me)]; lactam 1-C): the concentration for half-maximal inhibition (IC50) (in test [1]; in the test with Candida albicans; in the test with Aspergillus niger) was under 0.1 µg/mL each time. For the same molecule, the MIC in the test with Escherichia coli is over 62.5 µg/mL; in the test on Micrococcus luteus it was 7.8 µg/mL (≈ 6.14 µM); in the test on Bacillus subtilis it was 0.5 µg/mL (≈ 0.394 µM); in the test with Staphylococcus aureus, 0.5 µg/mL (≈ 0.394 µM).
